The values below come from ChEMBL document CHEMBL1671710, “Different classes of antibiotics differentially influence shiga toxin production” (2010).

In brackets after ≈: the same amount, converted by molar mass. Activity calls are given as the source filed them. The rule behind the calls is not given here.

Assay [1] has as its system Escherichia coli. As to the kind of experiment: Antimicrobial activity against Escherichia coli O157:H7 185 encoding stx gene by broth microdilution method. The format is functional, organism-based.
For assay [2], the system named is Escherichia coli. As to the kind of experiment: Antimicrobial activity against Escherichia coli O157:H7 PT-32 in stationary phase encoding Stx-1 and Stx-2 gene by broth macrodilution assay. The class given is functional. In outline:
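Overnight MH-broth cultures (stationary phase) were diluted 1:1,000, then 1:200. 1 ml was mixed with 1.0 ml of antibiotic in MH broth, with trimethoprim:sulfamethoxazole at 1:5, and held overnight at 37°C with rotary aeration. MIC judged visually, corresponding to ∼10^7 CFU/ml.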

Assay [3] deals with Escherichia coli. As to the kind of experiment: Antimicrobial activity against Escherichia coli C600::H19B in stationary phase encoding Stx-1 gene by broth macrodilution assay.
The subject of assay [4] is Escherichia coli. As to the kind of experiment: Antimicrobial activity against Escherichia coli O157:H7 PT-40 in stationary phase encoding Stx-2 gene by broth macrodilution assay.
The test system of assay [5] is Escherichia coli. As to the kind of experiment: microbe, parasite or virus in culture. Conditions: C600::933W.
Assay [6] has as its system Escherichia coli. Briefly: Antimicrobial activity against Escherichia coli C600::H19B in logarithmic phase encoding Stx-1 gene by broth macrodilution assay.
The test system of assay [7] is Escherichia coli. Briefly: Antimicrobial activity against Escherichia coli C600::933W in logarithmic phase encoding Stx-2 gene by broth macrodilution assay. The format is functional.
For assay [8], the system named is Escherichia coli. Briefly: Antimicrobial activity against Escherichia coli O157:H7 PT-32 in logarithmic phase encoding Stx-1 and Stx-2 gene by broth macrodilution assay.
The test system of assay [9] is Escherichia coli. Briefly: Antimicrobial activity against Escherichia coli O157:H7 PT-40 in logarithmic phase encoding Stx-2 gene by broth macrodilution assay. The format is functional.

For `CC1(C)S[C@@H]2[C@H](NC(=O)[C@H](N)c3ccccc3)C(=O)N2[C@H]1C(=O)O` [AMPICILLIN], the outcome in the assay with Escherichia coli [1] was Active. In addition, the MIC in the assay with Escherichia coli [2] worked out at 4 µg/mL (≈ 11.4 µM); against Escherichia coli [3] it was 8 µg/mL (≈ 22.9 µM); against Escherichia coli [4], 8 µg/mL (≈ 22.9 µM); against Escherichia coli [5], 8 µg/mL (≈ 22.9 µM); in the assay with Escherichia coli [6], 4 µg/mL (≈ 11.4 µM).
`CC[C@H]1OC(=O)[C@H](C)[C@@H](O[C@H]2C[C@@](C)(OC)[C@@H](O)[C@H](C)O2)[C@H](C)[C@@H](O[C@@H]2O[C@H](C)C[C@H](N(C)C)[C@H]2O)[C@](C)(O)C[C@@H](C)CN(C)[C@H](C)[C@@H](O)[C@]1(C)O` [AZITHROMYCIN]: the MIC in the assay on Escherichia coli [2] stood at 2.6 µg/mL (≈ 3.47 µM); with Escherichia coli [7] it was 2 µg/mL (≈ 2.67 µM); with Escherichia coli [3], 2 µg/mL (≈ 2.67 µM); with Escherichia coli [4], 2.6 µg/mL (≈ 3.47 µM); against Escherichia coli [5], 2 µg/mL (≈ 2.67 µM); in the assay on Escherichia coli [6], 2 µg/mL (≈ 2.67 µM). Moreover, the MIC against Escherichia coli [8] came out at 2.6 µg/mL (≈ 3.47 µM); in the assay on Escherichia coli [9] it was 4 µg/mL (≈ 5.34 µM).
As to `CO/N=C(\C(=O)N[C@@H]1C(=O)N2C(C(=O)O)=C(CSc3nc(=O)c(O)nn3C)CS[C@H]12)c1csc(N)n1` [CEFTRIAXONE], the MIC with Escherichia coli [2] was determined as 0.03 µg/mL (≈ 0.0541 µM); against Escherichia coli [7], 0.03 µg/mL (≈ 0.0541 µM); against Escherichia coli [3] it was 0.06 µg/mL (≈ 0.108 µM); against Escherichia coli [4] it was 0.06 µg/mL (≈ 0.108 µM); in the assay on Escherichia coli [5], 0.03 µg/mL (≈ 0.0541 µM); with Escherichia coli [6], 0.03 µg/mL (≈ 0.0541 µM). For the same molecule, the MIC was found to be 0.03 µg/mL (≈ 0.0541 µM) in the assay on Escherichia coli [8] and 0.06 µg/mL (≈ 0.108 µM) against Escherichia coli [9].
`C[C@H]1c2cccc(O)c2C(=O)C2=C(O)[C@]3(O)C(=O)C(C(N)=O)=C(O)[C@@H](N(C)C)[C@@H]3[C@@H](O)[C@@H]21.O` [DOXYCYCLINE]: the outcome in the assay with Escherichia coli [1] was Active. In addition, the MIC in the assay with Escherichia coli [2] was determined as 0.5 µg/mL; against Escherichia coli [7] it was 0.5 µg/mL; against Escherichia coli [3], 0.5 µg/mL; in the assay on Escherichia coli [4] it was 1 µg/mL; with Escherichia coli [5], 1 µg/mL; in the assay with Escherichia coli [6], 0.25 µg/mL. Also, the MIC in the assay with Escherichia coli [8] and in the assay with Escherichia coli [9] was 1 µg/mL throughout.
In the case of `C[C@@H]1O[C@@H]1P(=O)(O)O` [FOSFOMYCIN], the MIC came to 16 µg/mL (≈ 116 µM) against Escherichia coli [2]; 2 µg/mL (≈ 14.5 µM) with Escherichia coli [7]; 0.5 µg/mL (≈ 3.62 µM) against Escherichia coli [3]; 16 µg/mL (≈ 116 µM) against Escherichia coli [4]; 2 µg/mL (≈ 14.5 µM) against Escherichia coli [5]; 2 µg/mL (≈ 14.5 µM) against Escherichia coli [6]. Besides, the MIC in the assay with Escherichia coli [8] and with Escherichia coli [9] was 16 µg/mL (≈ 116 µM) in each case.
As to `CO[C@H]1/C=C/O[C@@]2(C)Oc3c(C)c(O)c4c(O)c(c(/C=N/N5CCN(C)CC5)c(O)c4c3C2=O)NC(=O)/C(C)=C\C=C\[C@H](C)[C@H](O)[C@@H](C)[C@@H](O)[C@@H](C)[C@H](OC(C)=O)[C@@H]1C` [RIFAMPIN], the MIC is 2 µg/mL (≈ 2.43 µM) in the assay on Escherichia coli [2]; 8 µg/mL (≈ 9.72 µM) against Escherichia coli [7]; 16 µg/mL (≈ 19.4 µM) against Escherichia coli [3]; 16 µg/mL (≈ 19.4 µM) in the assay on Escherichia coli [4]; 8 µg/mL (≈ 9.72 µM) with Escherichia coli [5]; 4 µg/mL (≈ 4.86 µM) in the assay on Escherichia coli [6]. For the same molecule, the MIC in the assay with Escherichia coli [8] and against Escherichia coli [9] was 4 µg/mL (≈ 4.86 µM) each time.
For `Cc1cc(NS(=O)(=O)c2ccc(N)cc2)no1` [SULFAMETHOXAZOLE], the MIC against Escherichia coli [2] was found to be 0.13 µg/mL (≈ 0.513 µM); against Escherichia coli [7], 0.01 µg/mL (≈ 0.0395 µM); against Escherichia coli [3] it was 0.03 µg/mL (≈ 0.118 µM); against Escherichia coli [4], 0.13 µg/mL (≈ 0.513 µM); in the assay with Escherichia coli [5], 0.03 µg/mL (≈ 0.118 µM); with Escherichia coli [6] it was 0.004 µg/mL (≈ 0.0158 µM). In addition, the MIC against Escherichia coli [8] and against Escherichia coli [9] was 0.13 µg/mL (≈ 0.513 µM) in each case.
Regarding GENTAMICIN, the MIC against Escherichia coli [2], in the assay on Escherichia coli [7] and in the assay with Escherichia coli [9] was 0.25 µg/mL in each case.
